# Source: PubChem BioAssay
# APJ ag: APJ receptor agonism. AID 2520. hit rate 0.11% among 330,000. P35414. CHO-K1 APJ PathHunter beta-arrestin, luminescence; 0% DMSO wells, 100% apelin. activation, % at 20 µM;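 active = activation more than six SD over the plate average, tested at 20 µM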
#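 assay system = CHO-K1 APJ beta-arrestin complementation cell line | input = cell density 1000 per well | dosing = compound 20 µM once, DMSO 1% | timing = compound 90 min 25 °C, reagent 1 h | measured by = luminescence from split beta-galactosidase complementation, Galacton Star/Emerald II substrate | read-out basis = APJ agonist activity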
# EBI2 antag: blocks human EBI2 receptor beta-arrestin signaling; hit rate 0.81% among 360,000; inhibition, % at 5 µM; EBI2 beta-arrestin recruitment, luminescence, 7a,25-OHC stimulated; in the data active = inhibition above about 38%;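 note: enzyme fragment complementation signal reports receptor beta-arrestin coupling in cells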
# Target sequence (P32249 whole entry, looked up, the tested form may be a part): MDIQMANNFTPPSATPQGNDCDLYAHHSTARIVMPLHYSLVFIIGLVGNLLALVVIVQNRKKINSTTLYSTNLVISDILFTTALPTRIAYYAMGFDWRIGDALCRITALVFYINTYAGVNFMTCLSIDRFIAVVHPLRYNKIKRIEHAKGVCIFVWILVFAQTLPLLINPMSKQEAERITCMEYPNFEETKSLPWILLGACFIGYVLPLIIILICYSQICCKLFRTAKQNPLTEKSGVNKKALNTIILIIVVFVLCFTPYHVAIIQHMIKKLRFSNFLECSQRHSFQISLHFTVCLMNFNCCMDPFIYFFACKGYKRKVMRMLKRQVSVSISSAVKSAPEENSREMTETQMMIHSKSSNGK
# CXCR6 block: CXCR6 (human) receptor inhibition; AID 602244; hit rate 0.36% among 360,000; CHO-K1 PathHunter CXCR6 beta-arrestin, luminescence; O00574; inhibition, % at 20 µM; in the data active = inhibition above about 34%, passing the limit was not always enough;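 note: antagonist mode with CXCL16 agonist at 10 nM final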
# CCR6 antag: CCR6 (human) receptor antagonism | hit rate 0.49% among 340,000 | inhibition, % at 20 µM | CHO-K1 CCR6 PathHunter beta-arrestin, luminescence, CCL20-stimulated;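 active = compounds whose inhibition of the agonist-driven luminescence signal at 20 µM reaches about 50%, limit read from the data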;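 note: cells stimulated with CCL20 at 14 nM final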
# APJ antag: blocks the human apelin receptor APJ | P35414 | CHO-K1 APJ beta-arrestin complementation, luminescence | inhibition, % at 20 µM | hit rate 0.32% among 330,000;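 active = inhibition above about 40% at 20 µM, limit read from the data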;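 note: cells challenged with 10 nM apelin-13 agonist together with compound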
# EBI2 conf: EBI2 (human) antagonism, single concentration confirmation | AID 651997 | shares compounds with EBI2 antag | hit rate 29% among 2,400 | inhibition, % at 5 µM | EBI2 beta-arrestin luminescence, 7a,25-OHC antagonism;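 active = inhibition of at least 50%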
# EBI2 agonist: counter-screen for EBI2 antagonists: EBI2 agonist activity; activation, % at 5 µM; 2,400 tested, under 10 active; shares compounds with EBI2 antag; AID 652000; EBI2-expressing cells, agonist mode, luminescence, 60 min; 0% vehicle, 100% 7α,25-dihydroxycholesterol control;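 active = activation of at least 50%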
# bGal cs: inhibits E. coli beta-galactosidase, counter-screen for EBI2 antagonists. shares compounds with EBI2 antag. inhibition, % at 5 µM. purified beta-galactosidase, luminescent Galacton Star, 15 min. AID 652176. hit rate 1% among 2,400;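 active = replicate-average signal at least 3 plate SD below neutral wells, shown as high inhibition, flagging enzyme-inhibiting false positives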;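 note: higher means stronger loss of beta-gal luminescence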
# Hits are given with their value; 0 = inactive; - = not tested or not shown; ! = not active in a repeat. Hits are enriched below; roughly 1.5% of the tested compounds scored in any of these assays.
SMILES,APJ ag,EBI2 antag,CXCR6 block,CCR6 antag,APJ antag,EBI2 conf,EBI2 agonist,bGal cs
CSC1=C(C#N)C(c2ccccc2)C(C(C)=O)=C(C)N1 (stereo not given),0,0,0,0,0,-,-,-
O=C(Nc1ccc2c(c1)OCCO2)C(c1ccnc2ccccc12)N1CCN(C/C=C/c2ccccc2)CC1 (stereo not given),-,49.6,0,-,-,0,0,0
CCOc1ccc2nc(Cl)c(C3CC(c4ccccc4)=NN3C(=O)c3ccco3)cc2c1 (stereo not given),0,-,-,-,0,-,-,-
CN(Cc1ccccc1)C(=O)c1[nH]cnc1C(=O)Nc1ccon1,0,0,0,0,0,-,-,-
CC(C)C[C@H]1CNC(=S)N1C[C@H]1CCCN1C[C@H](CC(C)C)N1C[C@H](Cc2ccc(O)cc2)N(CC2CCCCC2)C1=S,-,61,0,-,-,0,0,0
O=Cc1c(NCCc2ccc(F)cc2)c2ccccc2[nH]c1=O,0,45,0,0,0,0,0,0
O=C(c1ccc(F)cc1)C1CCN(C(=S)NCC2CCCO2)CC1 (stereo not given),0,51,0,0,0,0,0,0
Cc1cccc(CN(C)C[C@@H]2OCc3cnnn3CCCC(=O)N([C@H](C)CO)C[C@H]2C)c1,-,0,0,-,-,-,-,-
CCCCN1C(=O)C(CC(=O)NCc2ccco2)CC(C(=O)N(C)C)=C1C (stereo not given),-,0,0,-,-,-,-,-
CC(C)(C)c1ccc(S(=O)(=O)N2CCC(NC(=O)c3ccco3)CC2)cc1,0,0,0,0,0,-,-,-
Cc1[nH]n(C(N)=S)c(=O)c1N=Nc1cccc(C(F)(F)F)c1,0,0,0,0,0,-,-,-
N/C(Cc1ccc(Cl)cc1)=N\OC(=O)c1ccc2ccccc2c1,0,48,0,0,0,0,0,0
COc1ccc(-c2csc(C(C)(O)c3ccccc3)n2)cn1 (stereo not given),-,0,0,-,-,-,-,-
Cc1oc2c(c(=O)c1C)C(=O)CC(c1ccccc1)C2 (stereo not given),0,0,0,0,0,-,-,-
COc1cc(S(=O)(=O)NC2CCCC2)ccc1-n1cnnn1,0,0,0,0,0,-,-,-
Cc1ccc(OCC(=O)N2CCN(C(=O)c3ccncc3)CC2)cc1,0,43.9,0,0,0,0,0,0
COc1ccc(NC(=O)c2cc3ccc(O)cc3o/c2=N\O)cc1,0,0,0,0,0,-,-,-
C=C(C)CNC(=S)N/N=C(\C)c1ccc(Cl)s1,0,0,0,0,0,-,-,-
O=C(/C=C/c1ccc(OCCCF)cc1)NCc1ccc(Cl)c(Cl)c1,0,44.3,0,0,0,0,0,0
COc1ccc(NC(=S)Nc2ccccc2)cc1,0,39!,0,0,0,0,0,0
CCN(C)C1CN(Cc2cn(CCCC(=O)OC)nn2)S(=O)(=O)C1 (stereo not given),-,0,0,-,-,-,-,-
CCN(CC)C(=S)SCC(=O)c1ccccc1,0,0,0,0,0,-,-,-
CCOC(=O)C1(C)CCCN1C(=O)c1c(F)cccc1F (stereo not given),-,0,0,-,-,-,-,-
COc1ccc2cc(C(=O)N3CCC(Cc4ccccc4)CC3)[nH]c2c1,0,76.8,0,0,0,53.3,0,0
O=C1CC/C=C\C[C@@H](CC(=O)N(CCO)Cc2ccccc2)C(=O)NC[C@@H](c2ccccc2)O1,0,0,0,0,0,-,-,-
SMILES,APJ ag,EBI2 antag,CXCR6 block,CCR6 antag,APJ antag,EBI2 conf,EBI2 agonist,bGal cs
CCCCN1C(=O)C(CC(=O)NC2CCCC2)CC(C(=O)N(C(C)C)C(C)C)=C1C (stereo not given),-,0,0,-,-,-,-,-
Cc1cccc(OCC(=O)N2CCN(c3nnc(-c4ccccc4)c4ccccc34)CC2)c1,0,55,0,0,0,0,0,0
Cc1cc(C)c(NC(=O)CSc2nnnn2-c2cccnc2)c(C)c1,0,0,0,0,0,-,-,-
Cc1ccc(-c2nnc(N3CCN(C(=O)COc4cccc(C)c4)CC3)c3ccccc23)cc1,0,63,0,0,0,0,0,0
COc1cc(/C=C/c2ccc3cccc(O)c3n2)c(Br)cc1O,0,0,0,-,0,-,-,-
CCOc1cc(/C=N/NC(=O)c2nnn(-c3nonc3N)c2C)ccc1OCc1ccc(F)cc1,0,52.4,0,0,0,0,0,0
COCCCN1C(=O)C(CC(=O)NCc2ccco2)CC(C(=O)N(C(C)C)C(C)C)=C1C (stereo not given),-,0,0,-,-,-,-,-
CCCNC(=O)CN1C(=O)NC(Cc2c[nH]c3ccccc23)C1=O (stereo not given),0,0,0,0,0,-,-,-
CCOC(=O)CN(C(=O)CSc1nnc(CNc2ccc(C)cc2C)o1)c1ccccc1,0,45.5,0,0,0,0,0,0
O=C1NC(=O)C2C3OC(C(Br)C3Br)C12 (stereo not given),-,0,0,-,-,-,-,-
O=C(CSc1n[nH]c(=O)[nH]c1=O)Nc1ccc(C(=O)O)cc1,0,48.9,0,0,0,0,0,0
CCCC(=O)OCC1CN(Cc2ccco2)S(=O)(=O)c2c(F)cccc2O1 (stereo not given),-,0,0,0,-,-,-,-
Cc1ccc(CNC(=S)Nc2cc(C(=O)O)ccc2C)cc1,0,0,0,0,0,-,-,-
COc1ccc(N2CCN(C(=O)c3cc(=O)c4cc(C)c(C)cc4o3)CC2)cc1,0,91.8,0,0,0,87.3,0,0
CNC(=S)N1N=C(c2ccc(C)cc2)CC1c1ccc(Br)cc1 (stereo not given),0,81,0,0,0,65,0,0
COc1ccc2[nH]c(C(=O)N3CCC(Cc4ccccc4)CC3)cc2c1,0,83.9,0,0,0,51.3,0,0
CCc1nc2ccc(C(=O)Nc3cc(-c4ccccc4)ccc3OC)cn2c1N(C)C(=O)c1cccc(OC)c1,-,43,0,-,-,0,0,0
CCOC(=O)c1c(NC(=O)C2C3C=CC(CC3)C2C(=O)O)sc(C)c1C (stereo not given),0,0,0,0,0,-,-,-
O=C(CCc1ccccc1)Nc1ccc2ccccc2n1,0,72.4,0,0,0,0,0,0
CC1=C(C(=O)OCc2ccc3c(c2)OCO3)C(c2ccc(Cl)cc2)NC(=O)N1 (stereo not given),0,0,0,0,0,-,-,-
CCOC(=O)CN(C(=O)CSc1nnc(CNc2ccc(F)cc2)o1)c1ccccc1,0,43,0,0,0,0,0,0
Cc1ccc(OCC(=O)N2CCN(C(=O)c3cccc(F)c3)CC2)cc1,0,84.5,0,0,0,0,0,0
COc1ccc(N(CC(=O)NCCSc2ccc(C)cc2)S(=O)(=O)c2ccccc2)c(OC)c1,0,81.2,0,0,0,0,0,0
O=C(NCc1ccc(Cl)cc1)C1CCC(CNc2c(N3CCCCC3)c(=O)c2=O)CC1 (stereo not given),0,50,0,0,0,0,0,0
CC(Sc1nc2cc([N+](=O)[O-])ccc2n1-c1ccc(F)cc1)C(=O)NCc1ccc2c(c1)OCO2 (stereo not given),0,54.2,0,0,0,0,0,0
